The values below come from ChEMBL document CHEMBL5104115, “Design, synthesis of novel triptolide-glucose conjugates targeting glucose Transporter-1 and their selective antitumor effect” (Eur J Med Chem, 2022).

The structures appear in SMILES notation. Active and inactive are the calls of the source. No cut-off for these calls is given here.

In one series the test system is NCI-H1975 (Homo sapiens). The series can be described thus: Antineoplastic activity against human NCI-H1975 cells xenografted in BALB/c nude mouse assessed as tumor growth inhibition at 1 to 2 mg/kg, ip, qd for 2 weeks. The following applies: dose 1-2 mg/kg.
Series [1] in a line: Stability in NCI-H1975 tumor bearing nude mouse model plasma at 1 mg/kg, iv. The class given is ADME, organism-based. The settings on record: in vivo.
Series [2] is described as follows: Octanol-water partition coefficient, logD of the compound in PBS at pH 7.4 by liquid chromatography based mass spectrometric analysis. The class given is physicochemical. A digest of the protocol: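 Shake-flask method: 3.0 mg compound dissolved in PBS-saturated n-octanol and rotated 24 h at room temperature. The octanol phase was then mixed with octanol-saturated PBS, rotated another 24 h and centrifuged. Both phases quantified by LC-MS against a standard curve, and log P = log(C octanol/C water).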

The subject of series [3] is NCI-H460. The series can be described thus: Induction of apoptosis in human NCI-H460 cells assessed as necrotic cells at 50 uM measured after 48 hrs by Annexin V-FITC/PI staining method (reference value: 1.62%). The class given is functional.
Series [4] relates to NCI-H460. The experiment in a line: Induction of apoptosis in human NCI-H460 cells assessed as late apoptotic cells at 50 uM measured after 48 hrs by Annexin V-FITC/PI staining method (reference value: 8.47%). The class given is functional.
The subject of another series is HT-29. The series can be described thus: Cytotoxicity against human HT-29 cells incubated for 72 hrs by MTT assay. In kind it is functional, cell-based. The following applies: HT-29, 72 h. The method in brief: (§1)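 Cells seeded at 4000/well, incubated overnight, then exposed to a range of concentrations, or DMSO vehicle, for 72 h. MTT (5 mg/mL solution) added for 4 h and formazan dissolved in DMSO. Absorbance read at 570 nm, and IC50 derived from the curves. Tumor lines were grown in RPMI 1640; HUVEC, HaCaT and LO2 were grown in DMEM, each with 10% FBS at 37 °C and 5% CO2.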

Series [5] can be described thus: Cytotoxicity against human HaCaT cells incubated for 72 hrs by MTT assay. In kind it is toxicity, cell-based. The method in brief: as §1

For `CC(C)[C@]12O[C@H]1[C@@H]1O[C@]13[C@]1(O[C@H]1C[C@H]1C4=C(CC[C@@]13C)C(=O)OC4)[C@@H]2OC(=O)CCC(=O)O[C@H]1C(O)O[C@H](CO)[C@@H](O)[C@@H]1O` (some centres not stated), the outcome with NCI-H1975 (Homo sapiens) was Active. For the same molecule, in series [1], the Stability result is “Unstable”. The molecule also yielded a logD in series [2] of -0.347. The Activity is recorded as 5.77% with NCI-H460 [3] and 21.4% in the series with NCI-H460 [4]. This molecule registered an IC50 in the series on HT-29 of 2.19 µM. Moreover, the IC50 at 72 h in series [5] came out at 6.54 µM.
